Measurements from paper PMC3947748 (Journal of biomolecular screening, 2010).
Like-named read-outs stand apart in the source and are kept apart here. Blank lines part the entries; values can stand above or below the molecule they belong to.

Key:
Nek2 [1] = target: T1, Nek2 (Homo sapiens, UniProt P51955); assay: Filter assay of Nek2 kinase activity; format: biochemical
T1 sequence (P51955 1-445): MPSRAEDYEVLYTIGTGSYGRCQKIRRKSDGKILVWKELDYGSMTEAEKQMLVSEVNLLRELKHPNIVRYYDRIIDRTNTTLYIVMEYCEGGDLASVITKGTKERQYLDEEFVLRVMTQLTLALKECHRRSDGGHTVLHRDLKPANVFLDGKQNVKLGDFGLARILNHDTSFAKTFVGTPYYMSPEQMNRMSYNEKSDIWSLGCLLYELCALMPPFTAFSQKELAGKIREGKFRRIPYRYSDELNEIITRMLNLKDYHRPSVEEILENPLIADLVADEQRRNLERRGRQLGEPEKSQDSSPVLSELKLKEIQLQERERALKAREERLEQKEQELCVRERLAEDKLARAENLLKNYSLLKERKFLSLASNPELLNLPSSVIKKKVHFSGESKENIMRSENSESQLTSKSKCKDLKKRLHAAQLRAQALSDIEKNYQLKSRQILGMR

Nek2 [2] = target: T1, Nek2; assay: FlashPlate radiometric proximity assay of Nek2 kinase activity; format: biochemical
U2OS:GFP-Nek2A cells = assay: Manual immunofluorescence assay of Nek2A-induced centrosome splitting; format: cell-based, human; settings: doxycycline-induced cells; 0.5, 5 and 50 μM; 24 hours; γ-tubulin stain
Procedure, shortened: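 Tetracycline-inducible stable U2OS:GFP-Nek2A cells were induced with doxycycline together with test compound (0.5, 5, 50 μM) or DMSO (2%) for 24 h. Cells were fixed and stained for γ-tubulin and DNA for indirect immunofluorescence. The percentage of interphase cells with centrosomes more than 2 μm apart was scored. Three repeat experiments, standard deviations; Student's t-test versus DMSO.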

Cdk1/Cyclin B = Cdk1/Cyclin B (Homo sapiens, UniProt P06493); assay: Kinase specificity assay; format: biochemical
Nek7 = Nek7 (Homo sapiens, UniProt Q8TDX7); assay: Kinase specificity assay; format: biochemical
HeLa cells = assay: Growth inhibition assay; format: cell-based; settings: Homo sapiens, 72 h, read-out: Growth inhibition GI50, HeLa
Procedure, shortened: (§1)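 Cells cultured as previously described, seeded at […], then given test compound in DMSO over a concentration range, or DMSO alone (1-2% final), after 24 h. Incubation 72 h.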

U2OS cells = assay: Growth inhibition assay; format: cell-based; settings: Homo sapiens, 72 h, read-out: Growth inhibition GI50, U2OS
Procedure, shortened: as §1

Nek6 = Nek6 (Homo sapiens, UniProt Q9HC98); assay: Kinase specificity assay; format: biochemical
Aurora A = target: T2, Aurora A (Homo sapiens, UniProt O14965); assay: Kinase specificity assay; format: biochemical
T2 sequence (O14965 1-403): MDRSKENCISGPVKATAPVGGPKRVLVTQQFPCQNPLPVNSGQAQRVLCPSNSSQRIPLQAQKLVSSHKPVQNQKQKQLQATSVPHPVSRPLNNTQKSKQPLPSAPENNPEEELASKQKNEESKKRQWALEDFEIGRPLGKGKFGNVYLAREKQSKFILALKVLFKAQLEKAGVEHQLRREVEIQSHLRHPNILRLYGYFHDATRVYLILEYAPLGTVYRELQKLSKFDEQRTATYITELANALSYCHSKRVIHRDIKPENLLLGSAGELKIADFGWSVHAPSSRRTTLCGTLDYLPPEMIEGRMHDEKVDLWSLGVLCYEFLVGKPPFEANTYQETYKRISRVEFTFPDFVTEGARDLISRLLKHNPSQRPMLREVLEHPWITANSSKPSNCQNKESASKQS

Chain of Nek6 (Q9HC98 whole entry, species assumed): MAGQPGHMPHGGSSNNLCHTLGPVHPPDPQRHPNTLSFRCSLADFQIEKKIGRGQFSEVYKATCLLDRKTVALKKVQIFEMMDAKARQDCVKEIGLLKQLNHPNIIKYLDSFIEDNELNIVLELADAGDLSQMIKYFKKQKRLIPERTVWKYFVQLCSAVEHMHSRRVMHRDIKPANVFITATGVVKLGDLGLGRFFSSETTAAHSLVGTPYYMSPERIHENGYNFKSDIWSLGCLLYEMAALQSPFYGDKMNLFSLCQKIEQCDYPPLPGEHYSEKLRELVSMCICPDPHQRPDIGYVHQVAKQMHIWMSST
Chain of Nek7 (Q8TDX7 whole entry, species assumed): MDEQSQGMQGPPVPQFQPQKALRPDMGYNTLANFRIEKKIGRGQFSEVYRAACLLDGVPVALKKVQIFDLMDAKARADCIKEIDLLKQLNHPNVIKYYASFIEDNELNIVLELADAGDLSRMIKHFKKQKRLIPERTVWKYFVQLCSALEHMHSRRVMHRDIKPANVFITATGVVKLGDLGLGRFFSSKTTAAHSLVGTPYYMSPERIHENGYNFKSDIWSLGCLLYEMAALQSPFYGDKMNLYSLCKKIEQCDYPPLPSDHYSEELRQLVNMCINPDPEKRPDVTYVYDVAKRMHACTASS
Chain of Cdk1/Cyclin B (P14635 whole entry): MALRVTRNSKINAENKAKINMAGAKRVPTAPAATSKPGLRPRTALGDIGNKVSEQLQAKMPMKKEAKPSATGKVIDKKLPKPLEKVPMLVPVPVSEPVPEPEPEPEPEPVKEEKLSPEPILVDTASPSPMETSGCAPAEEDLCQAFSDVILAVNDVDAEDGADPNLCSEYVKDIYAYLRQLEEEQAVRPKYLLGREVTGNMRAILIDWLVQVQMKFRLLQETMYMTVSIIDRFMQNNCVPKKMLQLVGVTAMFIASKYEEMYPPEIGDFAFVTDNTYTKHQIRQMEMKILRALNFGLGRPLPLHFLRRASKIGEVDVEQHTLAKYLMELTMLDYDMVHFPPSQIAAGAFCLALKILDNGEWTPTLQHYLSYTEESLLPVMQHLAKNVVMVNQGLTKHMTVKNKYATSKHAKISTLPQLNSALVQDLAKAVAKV
Chain of Cdk1/Cyclin B (P06493 whole entry): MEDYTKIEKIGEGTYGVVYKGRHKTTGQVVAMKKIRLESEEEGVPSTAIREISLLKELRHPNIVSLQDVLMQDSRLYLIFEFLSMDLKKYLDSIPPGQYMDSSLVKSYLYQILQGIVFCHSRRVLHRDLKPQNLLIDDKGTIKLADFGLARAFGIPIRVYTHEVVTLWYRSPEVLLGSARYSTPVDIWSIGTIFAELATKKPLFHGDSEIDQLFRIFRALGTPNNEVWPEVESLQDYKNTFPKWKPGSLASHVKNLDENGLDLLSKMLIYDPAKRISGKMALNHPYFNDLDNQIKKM

- Nek2 inhibition, filter assay (result in words) (Nek2 [1]): inactive
- Nek2 inhibition, FlashPlate (result in words) (Nek2 [2]): inactive
Compound: O=c1cc(N2CCOCC2)oc2c(-c3ccccc3)cccc12 [LY294002]

Compound: Oc1ccc(Nc2nc(OCC3CCCCC3)c3[nH]cnc3n2)cc1 [NU6120, 6-cyclohexylmethoxy-2-(4′-hydroxyanilino)purine]
- Effect on Nek2A-induced centrosome splitting (manual scoring, split >2 μm) (U2OS:GFP-Nek2A cells): had no effect on splitting

Compound: CN[C@@H]1C[C@H]2O[C@@](C)([C@@H]1OC)n1c3ccccc3c3c4c(c5c6ccccc6n2c5c31)C(=O)NC4 [Staurosporine, staurosporine]
- Hill slope of Nek2 inhibition (Nek2 [2]; data not shown): ~1.0
- inhibition at 25 µM (Nek2 [2]; read-out: Inhibition of Nek2 activity at 25 μM, entire screen): 59 ± 18%
- inhibition at 25 µM (Nek2 [2]; read-out: Inhibition of Nek2 activity at 25 μM, typical batch): 61.2 ± 2.4%

Compound: COC[C@H]1OC(=O)c2coc3c2[C@@]1(C)C1=C(C3=O)[C@@H]2CCC(=O)[C@@]2(C)C[C@H]1OC(C)=O [Wortmannin]
- IC50 (Cdk1/Cyclin B): > 400 µM
- IC50 (Nek7): > 400 µM
- GI50 (HeLa cells): 15 µM
- GI50 (U2OS cells): 23.7 µM
- IC50 (Nek6): > 400 µM
- IC50 (Aurora A): > 400 µM
